PP5 primary: blocks human protein phosphatase 5 activity | purified PP5c, OMFP substrate fluorescence | inhibition, % at 6.7 µM | 320,000 compounds, 0.18% hits | AID 1987;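 active = inhibition above the campaign's mean inhibition across all tested compounds plus 3 SD, cut at about 9.5% in these data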;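 note: 0% = DMSO only and 100% = 100 µM cantharidin control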
Target sequence (P53041 whole entry, looked up): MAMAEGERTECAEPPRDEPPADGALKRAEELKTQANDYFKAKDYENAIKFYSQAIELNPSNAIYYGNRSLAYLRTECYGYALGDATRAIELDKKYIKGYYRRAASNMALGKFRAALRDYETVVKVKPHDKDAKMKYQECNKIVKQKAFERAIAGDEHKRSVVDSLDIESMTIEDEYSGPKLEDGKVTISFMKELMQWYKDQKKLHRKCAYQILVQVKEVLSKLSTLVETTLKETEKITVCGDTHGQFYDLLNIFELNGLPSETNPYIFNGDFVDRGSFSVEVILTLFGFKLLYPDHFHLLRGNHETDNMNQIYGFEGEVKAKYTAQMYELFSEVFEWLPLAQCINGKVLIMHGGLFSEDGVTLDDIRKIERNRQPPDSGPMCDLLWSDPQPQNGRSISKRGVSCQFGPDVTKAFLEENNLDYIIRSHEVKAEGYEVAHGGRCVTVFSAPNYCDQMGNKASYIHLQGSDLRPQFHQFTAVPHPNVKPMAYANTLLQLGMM
ARFGAP1 inh: inhibits rat ARF GTPase activating protein 1 | Q62848 | 360,000 compounds, 0.26% hits | Arfgap1-stimulated ARF1 GTP hydrolysis, GDP FP detection | inhibition, % at 16.5 µM;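 active = inhibition above a per-plate limit, mean inhibition of low control wells plus 3 SD, cut at about 25% in these data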;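 note: 0% = DMSO wells with enzyme and 100% = wells lacking Arfgap1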
Target sequence (Q62848 1-136 limits assumed): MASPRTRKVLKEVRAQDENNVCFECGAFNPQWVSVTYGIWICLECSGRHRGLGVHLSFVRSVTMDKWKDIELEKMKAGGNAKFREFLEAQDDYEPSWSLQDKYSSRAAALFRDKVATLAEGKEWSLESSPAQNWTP
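Material: rat Arfgap1 catalytic domain, aa 1-136; also added: human ARF1(Δ1-17)-GTP substrate; compound dosing: one concentration, 16.5 µM, DMSO 1.26%; incubation: GTP hydrolysis reaction 2 h at 25 °C; measured by: Tracer-displacement fluorescence polarization with EDTA stop, 620/688 nm; evaluation: % inhibition from polarization; repeats: one replicate per compound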
ASAP1 GAP inh: blocks human ASAP1-stimulated Arf1 GTP hydrolysis; Q9ULH1; GDP FP detection; inhibition, % at 16.5 µM; 360,000 compounds, 0.19% hits; in the data active = inhibition above about 25%;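 note: 0% = vehicle with enzyme and substrate and 100% = no enzyme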
PKD1 inh: PKD1 (human) kinase inhibition. Q15139. PKD1 kinase fluorescence polarization assay. inhibition, % (no concentration beside the values). 200,000 compounds, 0.056% hits. AID 797; in the data active = inhibition above about 50%
ARFGAP1 confirm: rat ARFGAP1 inhibition, confirmed | inhibition, % at 16.5 µM | ARFGAP1-stimulated ARF1 GTP hydrolysis, GDP tracer FP | AID 651608 | 890 compounds, 30% hits | shares compounds with ARFGAP1 inh;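 active = average inhibition over triplicates above the hit cutoff set in the earlier primary screen, cut at about 25% in these data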;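 note: 0% = Arfgap1 plus ARF1-GTP with DMSO and 100% = wells lacking Arfgap1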
An asterisk follows results filed as active; x = no result given; + = active, no number. Rows were chosen to be rich in hits. Some 0.54% of all compounds tested hit in one or more screens of this group.

SMILES | PP5 primary | ARFGAP1 inh | ASAP1 GAP inh | PKD1 inh | ARFGAP1 confirm
COc1cc(/C=N/NC(=O)c2cc(-c3cccc(Br)c3)nc3ccccc23)cc(OC)c1O | 3.0 | 27.2* | 5.6 | x | 6.8
Clc1ccc2c(N/N=C/c3cccnc3)ccnc2c1 | 3.7 | 8.1 | -4.6 | 1.4 | x
Cc1ccccc1NC(=O)N(C)[C@H]1C[C@H]2c3[nH]c4c(-c5ccc6c(c5)OCO6)cccc4c3CCN2C(=O)[C@H]1[C@H](C)O | x | 6.6 | -5.3 | x | x
Cc1cccc(NC(=O)C2C(c3ccccc3)C2(Cl)Cl)c1 (stereo unspecified) | 2.5 | 28.1* | -1.1 | -6.1 | 8.6
Cc1cc(=O)n(-c2ccc(O)cc2)[nH]1 | 5.9 | -7.7 | 0.1 | 3.9 | x
C[C@@H]1C[C@H]2[C@@H]3CCC4=CC(=O)C=C[C@]4(C)[C@@]3(F)[C@@H](O)C[C@]2(C)[C@@]1(O)C(=O)CO | -0.9 | 29.3* | -0.9 | x | -3.3
CC1CCN(C(=O)c2ccc(N3C(=O)c4ccccc4C3=O)cc2)CC1 | 4.1 | 0.5 | -6.0 | x | x
CCOC(=O)CSc1nc2sc3c(c2c(=O)n1-c1ccc(OC)cc1)CCN(C)C3 | x | 23.8 | 20.5 | x | x
O=C1C(=O)N(Cc2ccccc2)C(=O)N1CCN1C(=O)c2ccccc2C1=O | 1.3 | 0.4 | 6.3 | 1.2 | x
CCn1nc(NC(=O)c2cccnc2)c2cc3ccccc3nc21 | 1.5 | 26.7* | 8.6 | -1.9 | 7.9
Cc1cc(C)c2c(=N)c3ccccc3n(CCCCCCCCn3c4ccccc4c(=N)c4c(C)cc(C)nc43)c2n1 | x | 25.5* | 9.3 | x | -1.2
C[C@@H]1CCCCO[C@H](CN(C)Cc2ccc3c(c2)OCO3)[C@@H](C)CN([C@H](C)CO)C(=O)c2cc(NC(=O)c3ccccc3)ccc2O1 | x | -7.7 | 11.4 | x | x
CC1CC(C)CN(S(=O)(=O)CC23CCC(CC2=O)C3(C)C)C1 (stereo unspecified) | -1.9 | 24.7* | -6.1 | x | -8.8
COc1ccccc1CNc1nc(NCc2ccccc2OC)c2sccc2n1 | x | 4.1 | -11.7 | x | x
COc1ccc(-n2c(SCC(=O)O)nc3sc4c(c3c2=O)CCCC4)cc1 | 0.6 | 35.2* | 20.5 | x | 51.6*
Nc1ncnc2c1ncn2[C@@H]1O[C@H](C(=O)N[C@@H](CCc2ccccc2)C(=O)N2CCN(C(=O)C(F)(F)F)CC2)[C@@H](O)[C@H]1O | x | 2.3 | -10.7 | x | x
O=C(CN(Cc1ccc(F)cc1)C(=O)c1csnn1)NCc1ccccc1 | -1.1 | 3.8 | -1.0 | x | x
CN1CCC(N2CCN(C3CN(Cc4cn(Cc5ccc(C(F)(F)F)cc5)nn4)S(=O)(=O)C3)CC2)CC1 (stereo unspecified) | x | -2.8 | -7.6 | x | x
Cc1ncsc1C(=O)N1N=C2/C(=C/c3ccccc3)CCCC2C1c1ccccc1 (stereo unspecified) | 4.8 | 29.6* | -6.0 | 1.8 | -2.4
COc1ccc(Cl)cc1-c1cc(C(=O)Nc2ccc(Br)cc2)[nH]n1 | x | 28.0* | 6.4 | x | 14.7
Cc1c(CN2CCN(c3ncc(Cc4ccccc4)cn3)CC2)c(=O)n(-c2ccccc2)n1C | x | -8.7 | 8.2 | x | x
CCCN(CCC)CCNC(=O)c1cc2c(-c3ccc(Cl)cc3)nn(C)c2s1 | -1.5 | 28.4* | 7.2 | x | 6.1
O=C(C1CCCN(Cc2ccccc2F)C1)N1CCCC1 (stereo unspecified) | -1.3 | -8.6 | -1.7 | x | x
O=C(Nc1c(-c2ccccc2)[nH][nH]c1=O)c1cccc(C(F)(F)F)c1 | x | 12.6 | -8.0 | x | x
COc1ccc(Cl)c(-c2cc(C(=O)Nc3ccccc3)[nH]n2)c1 | x | 24.7* | 13.5 | x | 11.5
SMILES | PP5 primary | ARFGAP1 inh | ASAP1 GAP inh | PKD1 inh | ARFGAP1 confirm
C[C@@H]1CN([C@@H](C)CO)C(=O)c2cc(Br)cnc2O[C@@H]1CN(C)C(=O)c1ccc(F)cc1 | x | 0.6 | 8.2 | x | x
CCN1CCN(c2ccc(S(=O)(=O)N3CCCCC3)cc2NC(=O)/C=C/c2ccc(OC)c(OC)c2)CC1 | 1.5 | 30.2* | 19.2 | x | 44.9*
Cc1cc2c(cc1C)-n1nnnc1C(N(C)Cc1ccccc1)C(=O)N2 (stereo unspecified) | x | -17.5 | -2.4 | x | x
CCOC(=O)c1sc(NC(=O)CNCc2ccccn2)c(C(=O)OCC)c1C | 1.8 | 2.1 | -9.7 | x | x
Cc1ccsc1C(=O)OCC(=O)N1CCOCC1 | -4.1 | 34.9* | -15.6 | -11.6 | -5.2
CCC1Nc2ncnc(N3CCCCC3)c2N(Cc2ccc(Cl)cc2)C1=O (stereo unspecified) | x | 29.2* | -5.8 | x | 1.2
COc1ccc(-n2c(C)nc3sc4c(c3c2=O)CCCC4)cc1 | 0.0 | x | x | -2.4 | x
O=C(Nc1ccc2oc(=O)ccc2c1)c1ccc(-c2cccc(Cl)c2)o1 | -1.7 | -1.2 | 23.5 | x | x
COc1ccc(-n2c(=S)[nH]c3cc(C(=O)Nc4ccc(F)cc4)ccc3c2=O)c(OC)c1 | 1.7 | 25.5* | 15.6 | x | 12.9
O=C(Nc1ccc2nn(-c3ccccc3)nc2c1)c1ccc2c(c1)OCO2 | -2.2 | 25.5* | 17.4 | -2.6 | 28.0*
O=C(Nc1ccc(Nc2ccncc2)cc1)c1ccc(Nc2ccnc3ccc([N+](=O)[O-])cc23)cc1[N+](=O)[O-] | 5.6 | 74.1* | 15.1 | x | +
CCCN(CCC)S(=O)(=O)c1cccc(C(=O)Nc2ccc3c(c2)OCO3)c1 | 0.9 | 47.3* | 16.7 | 10.2 | 1.9
CCOC(=O)[C@@H]1CSCCS(=O)(=O)N1C(=O)[C@H](C)NC(=O)OC(C)(C)C | x | 3.4 | -2.0 | x | x
CCC(C)CN1C(=O)CSCC1(C)C(=O)Nc1c(C)cccc1C (stereo unspecified) | x | 2.4 | -11.0 | x | x
O=S1(=O)CC(N2CC=CC2)CN1Cc1cn(Cc2ccc(F)cc2)nn1 (stereo unspecified) | x | 11.4 | 0.6 | x | x
CCCOc1ccc(-c2cc(C(=O)NCC3CCCO3)c3ccccc3n2)cc1 (stereo unspecified) | 5.9 | 27.0* | -21.8 | 5.6 | 6.9
O=C(Cn1c(=O)oc2ccccc21)Nc1ccc(Cl)cc1Cl | 1.2 | 24.9* | -8.4 | x | -1.8
CCN(CC)c1ccc(C(=C2C=CC(=[N+](CC)CC)C=C2)c2ccc(N(CC)CC)cc2)cc1 | x | 35.8* | 18.2 | x | 23.8
Cn1c(/C(C#N)=C/c2ccc(O)cc2)nc2ccccc21 | 1.6 | 24.9* | 9.4 | x | 3.3
O=C(Cn1c2ccc(F)cc2c2nc3n(c(=O)c21)CCS3)Nc1ccccc1C(F)(F)F | 2.3 | 30.2* | 22.2 | 2.5 | 41.8*
OC[C@@H]1CN(Cc2ccc(F)cc2)C[C@H](n2cnc3c(Nc4ccccc4)ncnc32)O1 | x | 38.2* | -2.3 | x | 1.3
CCNc1nc(NCc2ccccc2)nc(SCC(=O)Nc2ccccc2)n1 | 4.8 | 26.5* | 4.8 | -0.5 | 7.8
COc1ccc(NC(=O)c2cc(-c3ccccc3O)n[nH]2)cc1Cl | x | 27.0* | 6.8 | x | 7.2
CSc1ccc(CN2CCC(C)(Oc3ccc(-n4ccnc4)cc3)C2)cc1 (stereo unspecified) | x | 11.1 | -2.6 | x | x
COn1c(SC(C)C)nc2ccccc2c1=O | 1.5 | -5.0 | 1.4 | 1.3 | x
O=C(CN(CCc1ccccc1)C(=O)c1csnn1)NCc1ccc(F)cc1 | 1.3 | 26.8* | -8.1 | x | 1.9

High-throughput results (PubChem BioAssay)
